From ChEMBL document CHEMBL1144871, “Synthesis of substituted 6-anilinouracils and their inhibition of DNA polymerase IIIC and Gram-positive bacterial growth” (J Med Chem, 2003)
Values after ≈ are worked out from the molar mass of the structure shown.

Assays:
Enterococcus faecium = experiment: Antibacterial activity against Enterococcus faecium was determined; type: functional, enterococcus fecium
Method in brief: (§1)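 Broth microdilution MIC. Log-phase cultures grown in Luria broth; wells seeded from stocks at (3-7) × 10⁵ CFU/mL. DMSO stocks diluted 2-fold to five concentrations, 20 to 1.25 µg/mL, plus untreated control; 1% DMSO final in all wells. Duplicate assays, 37 °C for 16 to 24 h, growth read as OD600. MIC taken as lowest concentration preventing growth, averaged.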

Staphylococcus aureus [1] = experiment: Antibacterial activity against Staphylococcus aureus was determined; type: functional
Staphylococcus aureus [2] = experiment: Antibacterial activity against Staphylococcus aureus(smith) was determined; type: functional
Escherichia coli = experiment: Antibacterial activity against Escherichia coli was determined; type: functional; method in brief: as §1
[3] = target: DNA polymerase III PolC-type (Bacillus subtilis (strain 168), UniProt P13267); experiment: Inhibitory activity against DNA polymerase IIIC from Bacillus subtilis was determined
Method in brief: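 Homogeneous recombinant B. subtilis pol IIIC, 0.025-0.06 units, added to buffered Mg²⁺/DTT/glycerol mix with dATP, dCTP, dTTP, [³H]dTTP and activated calf thymus DNA, no dGTP ("truncated" assay). Compound serial dilutions in DMSO added before enzyme. 10 min at 30 °C, TCA-pyrophosphate stop, acid-precipitated DNA filtered and scintillation counted. Apparent Ki read directly; duplicates.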

Bacillus subtilis = experiment: Antibacterial activity against Bacillus subtilis was determined; type: functional
Staphylococcus aureus [4] = experiment: Antibacterial activity against methicillin-resistant strain of Staphylococcus aureus(MRSA B42876) was determined; type: functional
Method in brief: (§2)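 MIC by broth microdilution. Log-phase cultures in Luria broth, seeded at (3-7) × 10⁵ CFU/mL stocks. Compound from DMSO stock, 2-fold serial dilutions giving five concentrations from 20 to 1.25 µg/mL, final 1% DMSO, with untreated and DMSO controls. Duplicate assays, 37 °C for 16 to 24 h, growth read as OD 600 nm. MIC is the averaged lowest concentration preventing growth.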

Enterococcus faecalis [5] = experiment: Antibacterial activity against vancomycin-resistant strain of Enterococcus faecalis(VRE) was determined; type: functional; method in brief: as §2
Enterococcus faecalis [6] = experiment: Antibacterial activity against Enterococcus faecalis was determined; type: functional; method in brief: as §2

Sequence of DNA polymerase III PolC-type (P13267 whole entry, the tested form may be a part): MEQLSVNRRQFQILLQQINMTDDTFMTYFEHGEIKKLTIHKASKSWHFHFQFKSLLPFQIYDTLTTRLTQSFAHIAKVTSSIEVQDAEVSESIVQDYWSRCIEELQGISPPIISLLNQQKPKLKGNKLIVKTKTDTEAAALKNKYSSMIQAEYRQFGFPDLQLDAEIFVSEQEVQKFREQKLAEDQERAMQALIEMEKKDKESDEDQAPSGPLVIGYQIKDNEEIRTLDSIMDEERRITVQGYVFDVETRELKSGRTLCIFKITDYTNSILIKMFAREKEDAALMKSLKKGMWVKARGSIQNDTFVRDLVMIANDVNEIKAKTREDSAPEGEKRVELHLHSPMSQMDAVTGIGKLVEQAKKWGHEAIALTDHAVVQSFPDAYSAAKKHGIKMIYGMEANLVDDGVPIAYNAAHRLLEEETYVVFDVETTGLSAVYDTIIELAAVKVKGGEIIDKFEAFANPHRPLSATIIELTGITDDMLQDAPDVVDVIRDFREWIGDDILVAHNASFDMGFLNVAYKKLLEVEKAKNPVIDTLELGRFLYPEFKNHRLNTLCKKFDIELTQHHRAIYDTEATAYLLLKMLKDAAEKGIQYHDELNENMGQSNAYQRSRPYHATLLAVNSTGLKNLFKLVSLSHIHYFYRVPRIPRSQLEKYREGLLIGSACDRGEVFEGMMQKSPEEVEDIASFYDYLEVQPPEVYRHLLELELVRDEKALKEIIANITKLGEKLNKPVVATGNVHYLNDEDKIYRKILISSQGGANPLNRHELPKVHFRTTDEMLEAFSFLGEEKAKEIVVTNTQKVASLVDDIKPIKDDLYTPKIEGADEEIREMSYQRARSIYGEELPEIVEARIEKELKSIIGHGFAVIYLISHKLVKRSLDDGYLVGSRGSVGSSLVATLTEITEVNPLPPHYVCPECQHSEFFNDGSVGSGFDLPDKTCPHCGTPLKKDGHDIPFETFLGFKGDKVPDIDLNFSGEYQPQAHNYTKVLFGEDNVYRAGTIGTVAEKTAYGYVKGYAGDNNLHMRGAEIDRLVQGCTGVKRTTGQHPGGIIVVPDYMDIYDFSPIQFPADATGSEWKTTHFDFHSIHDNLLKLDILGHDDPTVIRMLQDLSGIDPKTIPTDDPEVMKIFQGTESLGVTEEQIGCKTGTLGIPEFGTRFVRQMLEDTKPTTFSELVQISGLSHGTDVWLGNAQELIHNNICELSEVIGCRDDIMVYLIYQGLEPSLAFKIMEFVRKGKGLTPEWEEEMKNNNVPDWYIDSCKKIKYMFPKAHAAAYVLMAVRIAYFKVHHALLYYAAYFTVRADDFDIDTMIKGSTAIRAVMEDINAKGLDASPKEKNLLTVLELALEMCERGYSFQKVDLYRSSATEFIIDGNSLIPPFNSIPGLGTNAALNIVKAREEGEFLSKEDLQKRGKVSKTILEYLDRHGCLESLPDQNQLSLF

Row | Structure (SMILES) | MIC (Enterococcus faecium) | MIC (Staphylococcus aureus [1]) | MIC (Staphylococcus aureus [2]) | MIC (Escherichia coli) | Ki [3] | MIC (Bacillus subtilis) | MIC (Staphylococcus aureus [4]) | MIC (Enterococcus faecalis [5]) | MIC (Enterococcus faecalis [6])
1 | CCc1cc(Nc2cc(=O)n(CCCCN3CCN(Cc4ccccc4)CC3)c(=O)[nH]2)ccc1C | 10 µg/mL (≈ 21 µM) | 20 µg/mL (≈ 42 µM) | 10 µg/mL (≈ 21 µM) | > 20 µg/mL | 22 nM | 20 µg/mL (≈ 42 µM) | 10 µg/mL (≈ 21 µM) | 5 µg/mL (≈ 10.5 µM) | 10 µg/mL (≈ 21 µM)
2 | CCc1cc(Nc2cc(=O)n(CCCCN=[N+]=[N-])c(=O)[nH]2)ccc1C | < 1.25 µg/mL | 2.5 µg/mL (≈ 7.3 µM) | 2.5 µg/mL (≈ 7.3 µM) | > 20 µg/mL | 120 nM | < 1.25 µg/mL | > 20 µg/mL | 2.5 µg/mL (≈ 7.3 µM) | 5 µg/mL (≈ 14.6 µM)
3 | COCCCCn1c(=O)cc(NCc2ccc(Cl)c(Cl)c2)[nH]c1=O | 5 µg/mL (≈ 13.4 µM) | 10 µg/mL (≈ 26.9 µM) | 5 µg/mL (≈ 13.4 µM) | > 20 µg/mL | 80 nM | 3.75 µg/mL (≈ 10.1 µM) | 20 µg/mL (≈ 53.7 µM) | 5 µg/mL (≈ 13.4 µM) | 5 µg/mL (≈ 13.4 µM)
4 | CCc1cc(Nc2cc(=O)n(CCCCN3CCC(O)(c4ccc(Cl)cc4)CC3)c(=O)[nH]2)ccc1C | 5 µg/mL (≈ 9.78 µM) |  | 5 µg/mL (≈ 9.78 µM) | > 20 µg/mL |  |  | 5 µg/mL (≈ 9.78 µM) | 10 µg/mL (≈ 19.6 µM) | 5 µg/mL (≈ 9.78 µM)
5 | CCc1cc(Nc2cc(=O)n(CCCCN3CCN(c4ncccn4)CC3)c(=O)[nH]2)ccc1C | 5 µg/mL (≈ 10.8 µM) |  | 10 µg/mL (≈ 21.6 µM) | > 20 µg/mL |  |  | 10 µg/mL (≈ 21.6 µM) | 5 µg/mL (≈ 10.8 µM) | 5 µg/mL (≈ 10.8 µM)
6 | COCCCCn1c(=O)cc(Nc2ccc(C)c(Cl)c2)[nH]c1=O | 5 µg/mL (≈ 14.8 µM) | 10 µg/mL (≈ 29.6 µM) | 5 µg/mL (≈ 14.8 µM) | > 20 µg/mL | 42 nM | < 1.25 µg/mL | > 20 µg/mL | 5 µg/mL (≈ 14.8 µM) | 5 µg/mL (≈ 14.8 µM)
7 | COCCCCn1c(=O)cc(Nc2ccc(C)c(CCl)c2)[nH]c1=O | > 20 µg/mL | 20 µg/mL (≈ 56.8 µM) | 20 µg/mL (≈ 56.8 µM) | > 20 µg/mL | 40 nM | 5 µg/mL (≈ 14.2 µM) | 20 µg/mL (≈ 56.8 µM) |  | > 20 µg/mL
8 | CCc1cc(Nc2cc(=O)n(CCCCOC)c(=O)[nH]2)ccc1C |  |  |  | > 20 µg/mL | 88 nM |  |  | 2.5 µg/mL (≈ 7.54 µM) | 
9 | Cc1ccc(Nc2cc(=O)n(CCCCO)c(=O)[nH]2)cc1I | 5 µg/mL (≈ 12 µM) | 10 µg/mL (≈ 24.1 µM) | 5 µg/mL (≈ 12 µM) | > 20 µg/mL | 67 nM | 5 µg/mL (≈ 12 µM) | 5 µg/mL (≈ 12 µM) | 2.5 µg/mL (≈ 6.02 µM) | 5 µg/mL (≈ 12 µM)
10 | COCCCCn1c(=O)cc(Nc2ccc(C)c(C(C)O)c2)[nH]c1=O (centres undefined) | > 20 µg/mL | > 20 µg/mL | > 20 µg/mL | > 20 µg/mL | 2100 nM | > 20 µg/mL |  |  | > 20 µg/mL
11 | COCCCCn1c(=O)cc(Nc2ccc(C)c(C)c2)[nH]c1=O | 20 µg/mL (≈ 63 µM) | 20 µg/mL (≈ 63 µM) | 10 µg/mL (≈ 31.5 µM) | > 20 µg/mL | 550 nM | 2.5 µg/mL (≈ 7.88 µM) | 10 µg/mL (≈ 31.5 µM) | 10 µg/mL (≈ 31.5 µM) | 10 µg/mL (≈ 31.5 µM)
12 | COCCCCn1c(=O)cc(Nc2ccc(C)c(CC#N)c2)[nH]c1=O | 20 µg/mL (≈ 58.4 µM) | > 20 µg/mL | 20 µg/mL (≈ 58.4 µM) | > 20 µg/mL | 1020 nM | 20 µg/mL (≈ 58.4 µM) |  |  | > 20 µg/mL
13 | CCc1cc(Nc2cc(=O)n(CCCCN3CCC(O)(c4ccccc4)CC3)c(=O)[nH]2)ccc1C | 10 µg/mL (≈ 21 µM) | 20 µg/mL (≈ 42 µM) | 20 µg/mL (≈ 42 µM) | > 20 µg/mL | 67 nM | 20 µg/mL (≈ 42 µM) | 20 µg/mL (≈ 42 µM) | 10 µg/mL (≈ 21 µM) | 20 µg/mL (≈ 42 µM)
14 | CCOC1CN(CCCCn2c(=O)cc(Nc3ccc(C)c(CC)c3)[nH]c2=O)CCO1 (centres undefined) | 20 µg/mL (≈ 46.5 µM) | 10 µg/mL (≈ 23.2 µM) | 20 µg/mL (≈ 46.5 µM) | > 20 µg/mL | 43 nM | 2.5 µg/mL (≈ 5.81 µM) | 20 µg/mL (≈ 46.5 µM) | 10 µg/mL (≈ 23.2 µM) | 10 µg/mL (≈ 23.2 µM)
15 | CCc1cc(Nc2cc(=O)n(CCCCI)c(=O)[nH]2)ccc1C | > 20 µg/mL | > 20 µg/mL | > 20 µg/mL | > 20 µg/mL | 140 nM | > 20 µg/mL |  |  | > 20 µg/mL
16 | CCc1cc(Nc2cc(=O)n(CCCCN3CCCCC3)c(=O)[nH]2)ccc1C | 20 µg/mL (≈ 52 µM) | 20 µg/mL (≈ 52 µM) | 40 µg/mL (≈ 104 µM) | > 20 µg/mL | 28 nM | 10 µg/mL (≈ 26 µM) | 40 µg/mL (≈ 104 µM) | 10 µg/mL (≈ 26 µM) | 20 µg/mL (≈ 52 µM)
17 | O=C(O)c1cn(C2CC2)c2cc(N3CCNCC3)c(F)cc2c1=O [CIPROFLOXACIN] |  |  |  | 0.313 µg/mL (≈ 0.945 µM) |  |  |  | 20 µg/mL (≈ 60.4 µM) | 
18 | CN[C@H](CC(C)C)C(=O)N[C@H]1C(=O)N[C@@H](CC(N)=O)C(=O)N[C@H]2C(=O)N[C@H]3C(=O)N[C@H](C(=O)N[C@H](C(=O)O)c4cc(O)cc(O)c4-c4cc3ccc4O)[C@H](O)c3ccc(c(Cl)c3)Oc3cc2cc(c3O[C@@H]2O[C@H](CO)[C@@H](O)[C@H](O)[C@H]2O[C@H]2C[C@](C)(N)[C@H](O)[C@H](C)O2)Oc2ccc(cc2Cl)[C@H]1O [VANCOMYCIN] |  |  |  | > 20 µg/mL |  |  |  | > 20 µg/mL | 
